Assay results published in ChEMBL document CHEMBL4261490, “Exploring the links between peptoid antibacterial activity and toxicity” (Medchemcomm, 2017).
≈ marks a conversion by molar mass, not a printed value. Square brackets hold non-standard residues; d marks the D form. Peptide text beside a SMILES is read from it. Gly(N-(CH2)6NH2) = NCCCCCCNCC(=O)O; Nspe = C[C@H](NCC(=O)O)c1ccccc1; NhArg = N=C(N)NCCCCNCC(=O)O; Nphe = O=C(O)CNCc1ccccc1

Columns and labels:
[1] = system: Pseudomonas aeruginosa; experiment: Antibacterial activity against Pseudomonas aeruginosa PAO1 ATCC 15692 incubated for 16 hrs under shaking condition; type: functional; conditions: PAO1 ATCC 15692, 16 h
Outline: (§1)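 Broth microdilution (Andrews method) in Iso-sensitest broth. Overnight cultures are adjusted to A650 0.07 (0.5 McFarland) and diluted ten-fold. Compounds come from 5 mM DMSO stocks, 2-fold serially diluted, final 2–100 μM in a 1:1 inoculum:compound mix. Incubation is 37 °C for 16 h with shaking. MIC is the lowest concentration giving complete growth inhibition, read by absorbance; triplicate.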

[2] = Selectivity index, ratio of ED50 for human HepG2 cells to MIC for Pseudomonas aeruginosa PAO1 ATCC 15692; type: toxicity; conditions: read-out: Selectivity Index
[3] = Selectivity index, ratio of ED50 for human HepG2 cells to MIC for Staphylococcus epidermidis clinical isolate; type: toxicity; conditions: read-out: Selectivity Index
[4] = Selectivity index, ratio of ED50 for human HaCaT cells to MIC for Staphylococcus epidermidis clinical isolate; type: toxicity; conditions: read-out: Selectivity Index
[5] = Selectivity index, ratio of ED50 for human HepG2 cells to MIC for Escherichia coli K-12 W3110 ATCC 27325; type: toxicity; conditions: read-out: Selectivity Index
[6] = Selectivity index, ratio of ED50 for human HepG2 cells to MIC for Staphylococcus aureus 3R7089 strain Oxford/ATCC 9144; type: toxicity; conditions: read-out: Selectivity Index
[7] = Selectivity index, ratio of ED50 for human HaCaT cells to MIC for Staphylococcus aureus 3R7089 strain Oxford/ATCC 9144; type: toxicity; conditions: read-out: Selectivity Index
[8] = Selectivity index, ratio of ED50 for human HaCaT cells to MIC for Escherichia coli K-12 W3110 ATCC 27325; type: toxicity; conditions: read-out: Selectivity Index
[9] = system: Staphylococcus epidermidis; experiment: Antibacterial activity against Staphylococcus epidermidis clinical isolate incubated for 16 hrs under shaking condition; type: functional; outline: as §1
[10] = system: Staphylococcus aureus; experiment: Antibacterial activity against Staphylococcus aureus 3R7089 strain Oxford/ATCC 9144 incubated for 16 hrs under shaking condition; type: functional; conditions: 3R7089 strain Oxford/ATCC 9144, 16 h; outline: as §1
[11] = Cytotoxicity against human HepG2 cells assessed as reduction in cell viability pretreated for 1 hr followed by DMEM addition measured after 24 hrs by alamar blue assay; type: cell-based; conditions: read-out: ED50
Outline: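 HepG2 cells are kept in DMEM high glucose with 10% heat-inactivated FBS and 1% P/S at 37 °C, 5% CO2, and seeded at 2x10^4 cells/well one day ahead. They are exposed to compounds (100 to 3 µM, from 5 mM DMSO stocks) in 50 µL for 1 h. Medium is then added and cells incubated 24 h. alamarBlue is read after 2 h (Ex 560/Em 600). Triplicate on ≥2 occasions; ED50 from dose-response; DMSO negative control.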

[12] = Cytotoxicity against human HaCaT cells assessed as reduction in cell viability pretreated for 1 hr followed by DMEM addition measured after 24 hrs by alamar blue assay; type: cell-based; conditions: read-out: ED50
Outline: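 HaCaT keratinocytes are grown in DMEM high glucose with 10% FBS and 1% P/S and seeded at 2x10^4 cells/well 24 h before treatment. Compound dilution series run 2–100 µM (5 mM DMSO stocks) in 50 µL for 1 h, then medium is added for 24 h at 37 °C, 5% CO2. alamarBlue is read after 1 h (Ex 540/Em 620). Triplicate, ≥2 occasions; ED50 from dose-response; amphotericin B positive control.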

[13] = Selectivity index, ratio of ED50 for human HaCaT cells to MIC for Pseudomonas aeruginosa PAO1 ATCC 15692; type: toxicity; conditions: read-out: Selectivity Index

Row | SMILES | MIC [1] [µM] | selectivity ratio [2] | selectivity ratio [3] | selectivity ratio [4] | selectivity ratio [5] | selectivity ratio [6] | selectivity ratio [7] | selectivity ratio [8] | MIC [9] [µM] | MIC [10] [µM] | CC50 at 24 h [11] [µM] | CC50 at 24 h [12] [µM] | selectivity ratio [13]
1 | C[C@@H](c1ccccc1)N(CC(N)=O)C(=O)CN(C(=O)CN(CCCCCCN)C(=O)CN(C(=O)CN(C(=O)CNCCCCCCN)[C@@H](C)c1ccccc1)[C@@H](C)c1ccccc1)[C@@H](C)c1ccccc1 | > 100 | 1 | 4 | 4 | 1 | 1 | 1 | 1 | 25 (≈ 24.4 µg/mL) | > 100 | > 100 | > 100 | 1
2 | NCCCCNCC(=O)N(CC(=O)N(CC(=O)N(CCCCN)CC(=O)N(CC(=O)N(CC(=O)N(CCCCN)CC(=O)N(CC(=O)N(CC(N)=O)Cc1cccc(F)c1)Cc1cccc(F)c1)Cc1cccc(F)c1)Cc1cccc(F)c1)Cc1cccc(F)c1)Cc1cccc(F)c1 |  | 2 | 22 | 32 | 3 | 7 | 11 | 5 |  |  |  |  | 3
3 | NCCCCNCC(=O)N(CC(=O)N(CC(=O)N(CCCCN)CC(=O)N(CC(=O)N(CC(=O)N(CCCCN)CC(=O)N(CC(=O)N(CC(N)=O)Cc1ccccc1)Cc1ccccc1)Cc1ccccc1)Cc1ccccc1)Cc1ccccc1)Cc1ccccc1 | > 100 | 1 | 17 | 17 | 2 | 4 | 4 | 2 |  |  | > 100 | > 100 | 1
4 | NCCCCNCC(=O)N(CC(=O)N(CC(=O)N(CCCCN)CC(=O)N(CC(=O)N(CC(=O)N(CCCCN)CC(=O)N(CC(=O)N(CC(=O)N(CCCCN)CC(=O)N(CC(=O)N(CC(N)=O)Cc1cccc(F)c1)Cc1cccc(F)c1)Cc1cccc(F)c1)Cc1cccc(F)c1)Cc1cccc(F)c1)Cc1cccc(F)c1)Cc1cccc(F)c1)Cc1cccc(F)c1 |  | 1 | 6 | 8 | 1 | 3 | 4 | 1 |  |  |  |  | 1
5 | NCCCCCCNCC(=O)N(CC(=O)N(CC(=O)N(CCCCCCN)CC(=O)N(CC(=O)N(CC(N)=O)Cc1ccccc1)Cc1ccccc1)Cc1ccccc1)Cc1ccccc1 (H-[Gly(N-(CH2)6NH2)][Nphe][Nphe][Gly(N-(CH2)6NH2)][Nphe][Nphe]-NH2) | > 100 | 1 | 1 | 1 | 1 | 1 | 1 | 1 | > 100 | > 100 | > 100 | > 100 | 1
6 | NCCCCCCNCC(=O)N(CC(=O)N(CC(=O)N(CCCCCCN)CC(=O)N(CC(=O)N(CC(=O)N(CCCCCCN)CC(=O)N(CC(=O)N(CC(N)=O)Cc1ccccc1)Cc1ccccc1)Cc1ccccc1)Cc1ccccc1)Cc1ccccc1)Cc1ccccc1 (H-[Gly(N-(CH2)6NH2)][Nphe][Nphe][Gly(N-(CH2)6NH2)][Nphe][Nphe][Gly(N-(CH2)6NH2)][Nphe][Nphe]-NH2) | > 100 | 1 | 33 | 33 | 2 | 17 | 17 | 2 | 3 (≈ 4.11 µg/mL) | 6 (≈ 8.21 µg/mL) | > 100 | > 100 | 1
7 | C[C@@H](c1ccccc1)N(CC(N)=O)C(=O)CN(C(=O)CN(CCCCNC(=N)N)C(=O)CN(C(=O)CN(C(=O)CN(CCCCNC(=N)N)C(=O)CN(C(=O)CN(C(=O)CN(CCCCNC(=N)N)C(=O)CN(C(=O)CN(C(=O)CNCCCCNC(=N)N)[C@@H](C)c1ccccc1)[C@@H](C)c1ccccc1)[C@@H](C)c1ccccc1)[C@@H](C)c1ccccc1)[C@@H](C)c1ccccc1)[C@@H](C)c1ccccc1)[C@@H](C)c1ccccc1 (H-[NhArg][Nspe][Nspe][NhArg][Nspe][Nspe][NhArg][Nspe][Nspe][NhArg][Nspe][Nspe]-NH2) |  | 1 | 12 | 20 | 2 | 12 | 20 | 3 |  |  |  | 20 | 2
8 | CC(c1ccccc1)N(CC(=O)N(CCCCN)CC(=O)N(CC(=O)N(CC(=O)N(CCCCN)CC(=O)N(CC(=O)N(CC(N)=O)[C@@H](C)c1ccccc1)Cc1ccc(F)cc1)C(C)c1ccccc1)Cc1ccc(F)cc1)C(=O)CN(Cc1ccc(F)cc1)C(=O)CNCCCCN (single isomer, unassigned) |  |  | 18 | 26 |  | 12 | 17 | 2 | 2 (≈ 2.76 µg/mL) | 3 (≈ 4.14 µg/mL) | 36 | 52 | 
9 | CC(c1ccccc1)N(CC(=O)N(CCN)CC(=O)N(CC(=O)N(CC(=O)N(CCN)CC(=O)N(CC(=O)N(CC(N)=O)[C@@H](C)c1ccccc1)[C@@H](C)c1ccccc1)C(C)c1ccccc1)[C@@H](C)c1ccccc1)C(=O)CN(C(=O)CNCCN)C(C)c1ccccc1 (single isomer, unassigned) | > 100 | 1 | 8 | 8 | 4 | 50 | 50 | 4 |  | 2 (≈ 2.57 µg/mL) | > 100 | > 100 | 1
10 | CC(c1ccccc1)N(CC(=O)N(CCCCN)CC(=O)N(CC(=O)N(CC(=O)N(CCCCN)CC(=O)N(CC(=O)N(CC(N)=O)[C@@H](C)c1ccccc1)[C@@H](C)c1ccccc1)Cc1ccc(F)cc1)Cc1ccc(F)cc1)C(=O)CN(C(=O)CNCCCCN)[C@@H](C)c1ccccc1 (single isomer, unassigned) |  |  | 22 | 33 | 3 | 14 | 22 | 5 | 2 (≈ 2.75 µg/mL) | 3 (≈ 4.13 µg/mL) | 43 | 65 | 3
11 | C[C@H](c1ccccc1)N(CC(N)=O)C(=O)CN(C(=O)CN(CCCCN)C(=O)CN(C(=O)CN(C(=O)CN(CCCCN)C(=O)CN(C(=O)CN(C(=O)CNCCCCN)[C@H](C)c1ccccc1)[C@@H](C)c1ccccc1)[C@H](C)c1ccccc1)[C@@H](C)c1ccccc1)[C@H](C)c1ccccc1 (stereo in doubt) | > 100 | 1 | 50 | 50 | 8 | 50 | 50 | 8 |  | 2 (≈ 2.74 µg/mL) | > 100 | > 100 | 1
